# Measurements: ChEMBL document CHEMBL1125458, “3-O-alkylascorbic acids as free radical quenchers. 3. Protective effect on coronary occlusion-reperfusion induced arrhythmias in anesthetized rats” (1992)
# Assays:
# Cavia porcellus [1] = organism: Cavia porcellus; assay: Inhibitory activity on atrial rate in isolated Guinea pig right atrea at 0.03 mg/mL concentration; format: functional, Cardiac atrium
# Summary of the method: (§1)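 Right atria from male Hartley guinea pigs (450–550 g), loaded at 0.5 g, in Tyrode's solution at 37 °C gassed with 95% O2/5% CO2. Equilibrated at least 30 min until rate stable within 5 beats/min; spontaneous rate and contractile force recorded on polygraph after compound addition.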
# Cavia porcellus [2] = organism: Cavia porcellus; assay: Inhibitory activity on atrial rate in isolated Guinea pig right atrea at 0.1 mg/mL concentration; format: functional, Cardiac atrium; summary of the method: as §1
# Cavia porcellus [3] = organism: Cavia porcellus; assay: Inhibitory activity on atrial rate in isolated Guinea pig right atrea at 0.3 mg/mL concentration; format: functional, Cardiac atrium; summary of the method: as §1
# Cavia porcellus [4] = organism: Cavia porcellus; assay: Inhibitory activity on atrial contractility in isolated Guinea pig right atrea at 0.03 mg/mL concentration p<0.05; format: functional, Cardiac atrium; summary of the method: as §1
# Cavia porcellus [5] = organism: Cavia porcellus; assay: Inhibitory activity on atrial contractility in isolated Guinea pig right atrea at 0.1 mg/mL concentration p<0.05; format: functional, Cardiac atrium; summary of the method: as §1
# Cavia porcellus [6] = organism: Cavia porcellus; assay: Inhibitory activity on atrial contractility in isolated Guinea pig right atrea at 0.3 mg/mL concentration; format: functional, Cardiac atrium; summary of the method: as §1
# Rattus norvegicus [7] = assay: Effect (10 mg/kg, iv) on coronary reperfusion-induced arrhythmias was assessed in anesthetized rats.(Intervals of ventricular tachycardia (VT)+ventricular fibrillation (VF) within 600 s.; format: functional, Cardiac ventricle
# Rattus norvegicus [8] = organism: Rattus norvegicus; assay: Inhibition of lipid peroxidation in rat liver microsomes.; format: functional; set-up: concentration or dose not given beside the values; details: dose or concentration not given here
# Summary of the method: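 Wistar rat liver microsomes (2.0 mg protein) in 83.5 mM KCl, 37.2 mM Tris-HCl pH 7.4 with 1 mM ADP, 10 µM FeCl3, 0.02 mM NADPH; compound added in DMF, tested at 10^-5 M. 37 °C, 20 min. Malondialdehyde measured by thiobarbituric acid method, A532; % inhibition, mean ± SD, n = 3–6.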
# Cavia porcellus [9] = organism: Cavia porcellus; assay: Inhibitory activity on atrial contractility in isolated Guinea pig right atria at 0.3 mg/mL concentration; format: functional; details: Cardiac atrium; summary of the method: as §1
# Cavia porcellus [10] = organism: Cavia porcellus; assay: Inhibitory activity against atrial rate in isolated Guinea pig right atrea at 0.3 mg/mL concentration; format: functional, Cardiac atrium; summary of the method: as §1
# Cavia porcellus [11] = organism: Cavia porcellus; assay: Inhibitory activity on atrial rate in isolated Guinea pig right atria at 0.03 mg/mL concentration; format: functional; details: Cardiac atrium; summary of the method: as §1
# Cavia porcellus [12] = organism: Cavia porcellus; assay: Inhibitory activity on atrial rate in isolated Guinea pig right atria at 0.1 mg/mL concentration; format: functional; details: Cardiac atrium
# Summary of the method: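 Right atria from male Hartley guinea pigs (450–550 g), held under a 0.5 g load at 37 °C in Tyrode's solution gassed with 95% O2 + 5% CO2. After at least 30 min equilibration (rate stable within 5 beats/min), atrial rate and contractile force of spontaneously beating preparations were recorded on a polygraph with compound present.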
# Cavia porcellus [13] = organism: Cavia porcellus; assay: Inhibitory activity on atrial contractility in isolated Guinea pig right atria at 0.1 mg/mL concentration; format: functional; details: Cardiac atrium; summary of the method: as §1
# Rattus norvegicus [14] = assay: Effect (30 mg/kg, iv) on coronary reperfusion-induced arrhythmias was assessed in anesthetized rats.(Intervals of ventricular tachycardia (VT)+ventricular fibrillation (VF) within 600 s.; format: functional, Cardiac ventricle
# Cavia porcellus [15] = organism: Cavia porcellus; assay: Inhibitory activity on atrial contractility in isolated Guinea pig right atria at 0.03 mg/mL concentration; format: functional; details: Cardiac atrium; summary of the method: as §1
# Rattus norvegicus [16] = organism: Rattus norvegicus; assay: Inhibitory effect on production of active oxygen species by rat peritoneal exudate macrophages; format: functional; set-up: concentration or dose not given beside the values
# Summary of the method: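 Peritoneal exudate macrophages harvested 3 days after ip liquid paraffin (male Wistar rats), >90% viable. Assay: 125 mM sodium phosphate pH 6.5, 0.08 mM EDTA, 1.2 U LDH, 0.32 mM NADH, (2–3) × 10^6 cells, compound in DMF, 1 × 10^-4 M. Started with NADH.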
# Rattus norvegicus [17] = assay: Effect (10 mg/kg, iv) on coronary reperfusion-induced arrhythmias was assessed in anesthetized rats.(Intervals of ventricular tachycardia (VT)+ventricular fibrillation (VF) within 600 s; format: functional, Cardiac ventricle
# Rattus norvegicus [18] = assay: Effect (1 mg/kg, iv) on coronary reperfusion-induced arrhythmias was assessed in anesthetized rats.(Intervals of ventricular tachycardia (VT)+ventricular fibrillation (VF) within 600 s; format: functional, Cardiac ventricle
# Rattus norvegicus [19] = assay: Effect (30 mg/kg, po) on coronary reperfusion-induced arrhythmias was assessed in anesthetized rats.(Intervals of ventricular tachycardia (VT)+ventricular fibrillation (VF) within 600 s.; format: functional, Cardiac ventricle
# Summary of the method: (§2)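 Male Wistar rats (350–450 g) dosed orally 1 h before occlusion, then anesthetized with pentobarbital (60 mg/kg ip) and ventilated. LAD ligated 5 min, reperfused 10 min; VT plus VF durations summed within 600 s. Mean ± SE, n = 5–10; line 2 value is the minimum effective dose.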
# Rattus norvegicus [20] = assay: Change in heart rate was measured at 1 mg/kg dose(iv) in anesthetized rats; format: functional
# Summary of the method: (§3)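 Anesthetized male Wistar rats (pentobarbital 60 mg/kg ip); compound in saline/1% olive oil/1% Tween 80 given by femoral vein. Lead II ECG recorded and heart rate read by beat-to-beat tachograph for 10 min after dosing; change in beats/min, mean ± SE, n = 3–4.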
# Rattus norvegicus [21] = assay: Change in heart rate was measured at 3 mg/kg dose(iv) in anesthetized rats; format: functional; summary of the method: as §3
# Rattus norvegicus [22] = assay: inhibitory activity was tested against anesthetized rats; format: functional
# Rattus norvegicus [23] = assay: Antiarrhythmic activity against anesthetized rats after intravenous administration; format: functional, Heart
# Rattus norvegicus [24] = assay: Antiarrhythmic activity against anesthetized rats after peroral administration; format: functional, Heart; summary of the method: as §2
# Rattus norvegicus [25] = assay: Change in arterial blood pressure was measured at 1 mg/kg dose(iv) in anesthetized rats; format: functional, Artery
# Summary of the method: (§4)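 Male Wistar rats, pentobarbital 60 mg/kg ip, supine. Compound suspended in saline with 1% olive oil and 1% Tween 80, injected via femoral vein. Femoral arterial pressure monitored 10 min after injection; change in mmHg, mean ± SE, n = 3–4.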
# Rattus norvegicus [26] = assay: Change in arterial blood pressure was measured at 3 mg/kg dose(iv) in anesthetized rats; format: functional, Artery; summary of the method: as §4
# Cavia porcellus [27] = organism: Cavia porcellus; assay: Inhibitory activity against atrial contractility in isolated Guinea pig right atrea at 0.03 mg/mL concentration; format: functional, Cardiac atrium; summary of the method: as §1
# Cavia porcellus [28] = organism: Cavia porcellus; assay: Inhibitory activity against atrial contractility in isolated Guinea pig right atrea at 0.1 mg/mL concentration; format: functional, Cardiac atrium; summary of the method: as §1
# Cavia porcellus [29] = organism: Cavia porcellus; assay: Inhibitory activity against atrial contractility in isolated Guinea pig right atrea at 0.3 mg/mL concentration; format: functional, Cardiac atrium; summary of the method: as §1
# Cavia porcellus [30] = organism: Cavia porcellus; assay: Inhibitory activity against atrial rate in isolated Guinea pig right atrea at 0.03 mg/mL concentration; format: functional, Cardiac atrium; summary of the method: as §1
# Cavia porcellus [31] = organism: Cavia porcellus; assay: Inhibitory activity against atrial rate in isolated Guinea pig right atrea at 0.1 mg/mL concentration; format: functional, Cardiac atrium; summary of the method: as §1
# Rattus norvegicus [32] = assay: Effect (100 mg/kg, po) on coronary reperfusion-induced arrhythmias was assessed in anesthetized rats.(Intervals of ventricular tachycardia (VT)+ventricular fibrillation (VF) within 600 s.; format: functional, Cardiac ventricle; summary of the method: as §2
# Rattus norvegicus [33] = assay: Effect (10 mg/kg, po) on coronary reperfusion-induced arrhythmias was assessed in anesthetized rats.(Intervals of ventricular tachycardia (VT)+ventricular fibrillation (VF) within 600 s.; format: functional, Cardiac ventricle; summary of the method: as §2
# Rattus norvegicus [34] = assay: Change in heart rate was measured at 10 mg/kg dose(iv) in anesthetized rats; format: functional; summary of the method: as §3
# Rattus norvegicus [35] = assay: Change in heart rate was measured at 30 mg/kg dose(iv) in anesthetized rats; format: functional; summary of the method: as §3
# Rattus norvegicus [36] = assay: Change in arterial blood pressure was measured at 10 mg/kg dose(iv) in anesthetized rats; format: functional, Artery; summary of the method: as §4
# Rattus norvegicus [37] = assay: Change in arterial blood pressure was measured at 30 mg/kg dose(iv) in anesthetized rats; format: functional, Artery; summary of the method: as §4
structure (smiles),measurement,setting,value
CCCCCCCCc1ccc(C(=O)COC2=C(O)C(=O)OC2C(O)CO)cc1 (stereo unspecified),Inhibition,Cavia porcellus [1],-0.4%
same,Inhibition,Cavia porcellus [2],-0.9%
same,Inhibition,Cavia porcellus [3],0.3%
same,Inhibition,Cavia porcellus [4],15.8%
same,Inhibition,Cavia porcellus [5],33.5%
same,Inhibition,Cavia porcellus [6],45%
same,Arrhythmias times,Rattus norvegicus [7],461
same,inhibition,Rattus norvegicus [8],88%
CCCCc1ccc(C(=O)COC2=C(O)C(=O)OC2C(O)CO)cc1 (stereo unspecified),inhibition at 300 µg/mL,Cavia porcellus [9],67.1%
same,Inhibition,Cavia porcellus [10],25.6%
same,inhibition at 30 µg/mL,Cavia porcellus [11],8.8%
same,inhibition at 100 µg/mL,Cavia porcellus [12],17%
same,inhibition at 100 µg/mL,Cavia porcellus [13],52.8%
same,Arrhythmias times,Rattus norvegicus [14],325
same,inhibition,Rattus norvegicus [8],82%
same,inhibition at 30 µg/mL,Cavia porcellus [15],36.2%
CCCCCCCCCCCCCCCCCCOC1=C(O)C(=O)OC1C(O)CO (stereo unspecified),Arrhythmias times,Rattus norvegicus [14],447
same,Inhibition,Rattus norvegicus [16],53.3%
same,inhibition,Rattus norvegicus [8],45%
CCCCCCCCC(=O)COC1=C(O)C(=O)OC1C(O)CO (stereo unspecified),Arrhythmias times,Rattus norvegicus [7],433
same,Inhibition,Rattus norvegicus [16],4.9%
same,inhibition,Rattus norvegicus [8],64%
CCCCCCCCCCCCCCC(=O)COC1=C(O)C(=O)OC1C(O)CO (stereo unspecified),Arrhythmias times,Rattus norvegicus [14],445
same,Inhibition,Rattus norvegicus [16],36.8%
same,inhibition,Rattus norvegicus [8],65%
CCCCCCCCCCCCOC1=C(O)C(=O)OC1C(O)CO (stereo unspecified),Arrhythmias times,Rattus norvegicus [17],49
same,Inhibition,Rattus norvegicus [16],38.7%
same,inhibition,Rattus norvegicus [8],91%
O=C1OC(C(O)CO)C(OCC(=O)c2ccccc2)=C1O (stereo unspecified),Arrhythmias times,Rattus norvegicus [14],429
same,inhibition,Rattus norvegicus [8],1%
CCCCCCCCCCC(=O)COC1=C(O)C(=O)OC1C(O)CO (stereo unspecified),Arrhythmias times,Rattus norvegicus [18],205
same,Inhibition,Rattus norvegicus [16],11.1%
same,inhibition,Rattus norvegicus [8],88%
CCCCCCCCCCCC1OCC(C2OC(O)=C(O)C2=O)O1 (stereo unspecified),Arrhythmias times,Rattus norvegicus [18],186
same,Arrhythmias times,Rattus norvegicus [19],420.8
same,Delta heart rate,Rattus norvegicus [20],-10.3 beats min-1
same,Delta heart rate,Rattus norvegicus [21],-75 beats min-1
same,Inhibition,Rattus norvegicus [22],19%
same,Efficacy,Rattus norvegicus [23],>1 mg/kg
same,Efficacy,Rattus norvegicus [24],30 mg/kg
same,Delta blood pressure,Rattus norvegicus [25],-7 mmHg
same,inhibition,Rattus norvegicus [8],89%
same,Delta blood pressure,Rattus norvegicus [26],-30.3 mmHg
CCCCCCCCCCCCC(=O)COC1=C(O)C(=O)OC1C(O)CO (stereo unspecified),Inhibition,Cavia porcellus [27],25%
same,Inhibition,Cavia porcellus [28],30.2%
same,Inhibition,Cavia porcellus [29],41.3%
same,Inhibition,Cavia porcellus [30],12.9%
same,Inhibition,Cavia porcellus [31],14.6%
same,Inhibition,Cavia porcellus [10],13%
same,Arrhythmias times,Rattus norvegicus [32],85.4
same,Arrhythmias times,Rattus norvegicus [18],185
same,Arrhythmias times,Rattus norvegicus [33],378.2
same,Arrhythmias times,Rattus norvegicus [19],313.3
same,Delta heart rate,Rattus norvegicus [34],-8.3 beats min-1
same,Delta heart rate,Rattus norvegicus [35],-35 beats min-1
same,Efficacy,Rattus norvegicus [23],>1 mg/kg
same,Efficacy,Rattus norvegicus [24],>30 mg/kg
same,Delta blood pressure,Rattus norvegicus [36],-5 mmHg
same,Delta blood pressure,Rattus norvegicus [37],-17.7 mmHg
same,Inhibition,Rattus norvegicus [16],6.3%
same,inhibition,Rattus norvegicus [8],85%
